Data from PMC10824272 (Biomedicine & pharmacotherapy = Biomedecine & …, 2023).
Entries after “also recorded” stand apart in the source; their conditions may differ.

Legend:
HCT116 cells [1] = assay: Anoikis-induced apoptosis assay; assay type: cell-based, human; details: claudin-1 deficient HCT116
[2] = test system: colon tumoroids from APC^min/+ / claudin-1 mice; assay: Tumoroid culture apoptosis; assay type: cell-based
Summary of the method: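 Colon tumors from APCmin/+/claudin-1 mice washed in ice-cold PBS and digested with collagenase-containing buffer. Single cells pelleted at 200 x g for 3 min, embedded in Matrigel and plated as tumoroids. Tumoroids exposed to test compound alone or with 5 μM 5-FU, then scored for apoptosis.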

SW620 cells [3] = assay: Transwell matrigel invasion assay; assay type: cell-based, human; details: I-6; claudin-1 overexpressed SW620
SW620 cells [4] = assay: Anoikis-induced apoptosis assay; assay type: cell-based
[5] = Tissue bio-distribution in mice; assay type: in vivo; details: both, mouse, liver, po, 5 mg/kg
SW480^cld1 cells [6] = assay: Transwell matrigel invasion assay; assay type: cell-based, human; details: I-6; claudin-1 overexpressed SW480^cld1
[7] = test system: SW480^cld1 xenograft tumor; assay: Subcutaneous xenograft tumor study; assay type: in vivo, athymic nude mice
Summary of the method: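 Cells implanted subcutaneously in athymic nude mice, n = 5 per group, vehicle controls. For SW480cld1 with I-6, once-weekly dosing started 10 days after implantation, once tumors were palpable, for two weeks. Caliper volume over time, formula […]. Ki67 and cleaved PARP by IHC. Behavior and body weight monitored.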

SW480 cells = assay: Cell viability; assay type: cell-based, human; details: even at 25μM
SW620^1C cells = assay: Anoikis-induced apoptosis assay; assay type: cell-based, human; details: claudin-1 knockdown SW620^1C
Summary of the method: (§1)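 Anoikis induced by plating cells on poly-HEMA-coated culture plates. Apoptosis quantified with a cell death detection ELISA. Parental lines were cultured in RPMI with 10% FBS. Claudin-1-overexpressing SW480 and claudin-1-knockdown SW620 derivatives were used.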

SW620 cells [8] = assay: Cell viability; assay type: cell-based, human
Summary of the method: (§2)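 Claudin-1-overexpressing SW480cld1 and SW620 cells grown in RPMI with 10% FBS and exposed for 72 hours to a range of test compound concentrations. Viability measured by PrestoBlue reagent. EC50 calculated from the concentration–viability data.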

[9] = test system: pSrc, pAkt, Bcl2, Bcl-xL, survivin, cleaved PARP in SW620 and SW480^cld1 cells; assay: Immunoblotting of signaling and apoptosis markers; assay type: cell-based, human; details: I-6, SW480^cld1 cells
Summary of the method: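 Treated cells (vehicle or 12.5 and 25 μM) lysed. 10–30 μg protein per lane resolved by SDS-PAGE and immunoblotted, with enhanced chemiluminescence detection on film. Antibodies included p-Src (Tyr416), pAkt and total Akt, with GAPDH or β-actin as loading reference.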

[10] = Plasma pharmacokinetics in mice; assay type: in vivo
Summary of the method: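 I-6 given as a single 1 mg/kg intravenous dose to C57BL6 mice (n=5), with serial blood sampling. PDS-0330 given at 5 mg/kg by oral gavage or IP, with ~100 μl blood drawn from the maxillary vein at 5, 15, 30 min and 1, 2, 4, 6, 8, 24 h. Plasma levels in ng/ml; non-compartmental parameters.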

HCT116 cells [11] = assay: Cell viability; assay type: cell-based, human; details: 25 & 50μM
Summary of the method: (§3)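 Cells maintained in RPMI plus 10% FBS. Viability read with PrestoBlue reagent per kit protocol after 72 h exposure to test compound.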

SW480^cld1 cells [12] = assay: Cell viability; assay type: cell-based, human
Summary of the method: as §2

SW480^cld1 cells [13] = assay: Anoikis-induced apoptosis assay; assay type: cell-based
Summary of the method: as §1

[14] = Metabolic stability, phase I; assay type: in vitro ADME, human; details: HLM, phase I metabolism, 60 min
Summary of the method: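 Phase I stability in human liver microsomes (20 mg/ml stock), 100 mM potassium phosphate pH 7.4, 10 mM MgCl2, 2 mM NADPH. Mix pre-incubated 10 min at 37 °C. Output is percent parent remaining per time point. Elimination rate constant taken from first-order plot of ln area ratio versus time.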

SW480^cld2 cells = assay: Cell viability; assay type: cell-based, human; details: 25 & 50μM
Summary of the method: as §3

HCT116 cells [15] = assay: Transwell matrigel invasion assay; assay type: cell-based, human; details: I-6; claudin-1 deficient HCT116
[16] = target: T1, claudin-1/Src association (Homo sapiens, UniProt O95832); assay: Proximity ligation assay; assay type: cell-based
T1 sequence (O95832 1-211): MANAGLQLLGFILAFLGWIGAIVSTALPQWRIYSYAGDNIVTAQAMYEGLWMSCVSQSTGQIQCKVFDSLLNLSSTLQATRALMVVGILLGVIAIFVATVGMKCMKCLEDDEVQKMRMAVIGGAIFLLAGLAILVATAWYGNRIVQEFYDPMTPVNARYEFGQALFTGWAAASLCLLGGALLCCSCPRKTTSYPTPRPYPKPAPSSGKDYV

[17] = I-6 1mg/kg intravenous, mice, plasma, 1 mg/kg
[18] = both, C57BL6, mouse, plasma, iv, 1 mg/kg

SMILES: COc1cc2ccccc2cc1C(=O)NC(=S)Nc1ccc(-c2nc3ccccc3[nH]2)cc1 [I-6, N-((4-(1H-benzo[d]imidazol-2-yl)phenyl)carbamothioyl)-3-methoxy-2-naphthamide]
- resistance to anoikis (HCT116 cells [1]): no effect
- effect with 5-FU on induction of apoptosis in tumoroids ([2]; I-6 25μM with 5-FU 5μM): synergistic effect
- rate of apoptosis in tumoroids ([2]; I-6 25μM, 48 hours): significantly increased
- invasion (SW620 cells [3]): suppresses invasion
- resistance to anoikis (SW620 cells [4]; claudin-1 overexpressed SW620): inhibition of resistance to anoikis
- effect with 5-FU on anoikis resistance (SW620 cells [4]; co-treatment with 5-FU): synergistic effect
- concentration at 24 h [5]: 65 ng/g
- invasion (SW480^cld1 cells [6]): suppresses invasion
- Ki67 expression in tumors (IHC) ([7]; I-6 10 mg/kg): significantly inhibited
- cleaved PARP in tumors (IHC) ([7]; I-6 10 mg/kg): significantly increased
- tumor volume and weight at necropsy ([7]; I-6 10 mg/kg once/week, vs vehicle): significantly reduced
- effect with 5-FU on development of xenograft tumor ([7]; co-treatment with 5-FU, nude mice): synergistic effect
- mouse behavior or weight ([7]; during I-6 / 5-FU xenograft studies): no obvious changes
- impact on SW480 cells (SW480 cells): no significant impact
- resistance to anoikis (SW620^1C cells): no effect
- cell viability (SW620 cells [8]; 25 & 50μM, P<0.001): significantly decreases cell viability
- EC50 (SW620 cells [8]; Homo sapiens, SW-620, 72 h, read-out: EC50, cell viability): 24.8 µM
- Src phosphorylation [9]: significantly interferes
- time up to which detectable in plasma ([10]; I-6 1mg/kg intravenous, mice): up to 24 h
- AUC0- ∞ [10, 17]: 1207.1 ± 35.6 ng·h/mL
- C0 [10, 17]: 798.3 ± 277.2 ng/mL
- time of plasma peak concentration ([10]; I-6 oral 5mg/kg, mice): 2 h
- AUC(0-t) [10, 18]: 1140 ± 59.6 ng·h/mL
- MRT [10, 18]: 5.6 ± 1.2 h
- half-life [10, 18]: 7 ± 1.6 h
- AUC(0-inf) ([10]; both, C57BL6, mouse, plasma, iv, 1 mg/kg, AUC0- ∞, I-6 1mg/kg intravenous, mice): 1140 ng·h/mL
- C0 ([10]; both, C57BL6, mouse, plasma, iv, 1 mg/kg, C0, I-6 1mg/kg intravenous, mice): 798 ng/mL
- Vd ([10]; both, C57BL6, mouse, plasma, iv, 1 mg/kg, Vd, I-6 1mg/kg intravenous, mice): 8.4 ± 2.1 L/kg
- Vd ([10]; both, C57BL6, mouse, plasma, iv, 1 mg/kg, Vss, I-6 1mg/kg intravenous, mice): 4.7 ± 1.1 L/kg
- Cmax ([10]; both, mouse, plasma, po, 5 mg/kg): 2.8 ng/mL
- cell viability (HCT116 cells [11]): no significant impact
- cell viability (SW480^cld1 cells [12]; 25 & 50μM, P<0.001): significantly decreases cell viability
- EC50 (SW480^cld1 cells [12]; Homo sapiens, 72 h, read-out: EC50, cell viability): 28.4 µM
- effect with 5-FU on cell growth (SW480^cld1 cells [12]; I-6 0.625μM-20μM with 5-FU 5μM): synergistic effect
- resistance to anoikis (SW480^cld1 cells [13]; claudin-1 overexpressed SW480^cld1): dramatically inhibits anoikis resistance; also recorded: inhibition of resistance to anoikis
- effect with 5-FU on anoikis resistance (SW480^cld1 cells [13]; co-treatment with 5-FU): synergistic effect
- drug remaining after 60 min [14]: 49%
- cell viability (SW480^cld2 cells): no significant impact
- invasion (HCT116 cells [15]): no effect
- association of claudin-1 with Src [16]: significantly interferes
